Measurements published in ChEMBL document CHEMBL1914314, “Acidic triazoles as soluble guanylate cyclase stimulators” (Bioorg Med Chem Lett, 2011).

Tests used:
[1] = target: T1, Soluble guanylate cyclase (Homo sapiens) (UniProt Q02153+O75343+P33402+Q02108); experiment: Activation of human soluble guanylate cyclase assessed as production of cGMP in presence of nitric oxide donor, SIN-1 by LC-MS enzyme assay; type: protein-complex assay
[2] = target: T1, Soluble guanylate cyclase (Homo sapiens); experiment: Activation of human soluble guanylate cyclase assessed as production of cGMP in presence of nitric oxide donor, SIN-1 by FP assay; type: protein-complex assay
Outline: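 Purified human sGC with the NO donor SIN-1 present. Enzyme converts GTP to cGMP, and the cGMP binds a cGMP-specific antibody included in the reactions. Read-out is fluorescence polarization.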

[3] = Activation of soluble guanylate cyclase in Sprague-Dawley rat thoracic aorta rings assessed as […] in presence of nitric oxide donor, DETA-NO; type: tissue-based
[4] = Octanol-buffer partition coefficient, log D of the compound at pH 7.4; type: physicochemical
Outline: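 LogD measured by partition between octanol and pH 7.4 buffer.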

[5] = Apparent permeability from apical to basolateral side in dog RRCK cells; type: ADME, cell-based, Canis lupus familiaris, MDCKII-LE; details: MDCK
Outline: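 Passive permeability measured in RRCK cells as Papp A→B, in units of 10^-6 cm/s.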

[6] = Intrinsic clearance in human liver microsomes assessed per mg of protein; type: ADME, Microsome
Outline: (§1)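 Intrinsic metabolic clearance in liver microsomes, expressed as µL/min/mg protein.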

CYP1A2 = target: T2, CYP1A2 (Homo sapiens, UniProt P05177); experiment: Inhibition of CYP1A2 at 3 uM; type: ADME
T2 sequence (P05177 whole entry): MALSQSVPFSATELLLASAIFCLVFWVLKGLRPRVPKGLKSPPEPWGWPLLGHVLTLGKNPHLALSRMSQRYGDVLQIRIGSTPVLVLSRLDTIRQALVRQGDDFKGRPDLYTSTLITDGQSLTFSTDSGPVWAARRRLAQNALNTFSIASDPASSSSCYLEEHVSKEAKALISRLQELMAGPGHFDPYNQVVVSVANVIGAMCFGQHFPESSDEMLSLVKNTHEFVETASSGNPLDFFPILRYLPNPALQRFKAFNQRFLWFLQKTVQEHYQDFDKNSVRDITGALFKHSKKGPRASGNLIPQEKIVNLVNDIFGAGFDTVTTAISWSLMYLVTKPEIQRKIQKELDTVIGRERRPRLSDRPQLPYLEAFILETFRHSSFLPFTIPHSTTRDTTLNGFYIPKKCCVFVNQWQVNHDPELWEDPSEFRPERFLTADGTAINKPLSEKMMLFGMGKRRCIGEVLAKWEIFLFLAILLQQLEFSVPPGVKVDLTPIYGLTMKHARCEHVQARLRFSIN

[7] = Clearance in rat at 2 mg/kg, iv; type: ADME, organism-based; set-up: dose 2 mg/kg, route intravenous; details: in vivo
Outline: (§2)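 Rats dosed iv at 2 mg/kg. Clearance, volume of distribution at steady state and half-life derived after iv dosing.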

[8] = Volume of distribution at steady state in rat at 2 mg/kg, iv; type: ADME, organism-based; set-up: dose 2 mg/kg, route intravenous; details: in vivo, read-out: Vdss; outline: as §2
[9] = Half life in rat at 2 mg/kg, iv; type: ADME, organism-based; set-up: dose 2 mg/kg, route intravenous; details: in vivo; outline: as §2
[10] = Oral bioavailability in rat at 2 mg/kg; type: ADME, organism-based; details: in vivo
Outline: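 Rats dosed orally at 2 mg/kg. Bioavailability determined after oral dosing, with a 2 mg/kg iv arm for reference.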

[11] = Activation of soluble guanylate cyclase in Sprague-Dawley rat thoracic aorta rings assessed as inhibition of noradrenaline-evoked vasoconstriction in presence of nitric oxide donor, DETA-NO
[12] = Intrinsic clearance in rat liver microsomes assessed per mg of protein; type: ADME, Microsome; outline: as §1
[13] = target: Voltage-gated inwardly rectifying potassium channel KCNH2 (Homo sapiens, UniProt Q12809); experiment: Inhibition of human ERG
[14] = Apparent permeability of the compound by PAMPA assay; type: ADME
Outline: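 Passive permeability from a PAMPA screen, as Papp in units of 10^-6 cm/s.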

Chain of Voltage-gated inwardly rectifying potassium channel KCNH2 (Q12809 whole entry): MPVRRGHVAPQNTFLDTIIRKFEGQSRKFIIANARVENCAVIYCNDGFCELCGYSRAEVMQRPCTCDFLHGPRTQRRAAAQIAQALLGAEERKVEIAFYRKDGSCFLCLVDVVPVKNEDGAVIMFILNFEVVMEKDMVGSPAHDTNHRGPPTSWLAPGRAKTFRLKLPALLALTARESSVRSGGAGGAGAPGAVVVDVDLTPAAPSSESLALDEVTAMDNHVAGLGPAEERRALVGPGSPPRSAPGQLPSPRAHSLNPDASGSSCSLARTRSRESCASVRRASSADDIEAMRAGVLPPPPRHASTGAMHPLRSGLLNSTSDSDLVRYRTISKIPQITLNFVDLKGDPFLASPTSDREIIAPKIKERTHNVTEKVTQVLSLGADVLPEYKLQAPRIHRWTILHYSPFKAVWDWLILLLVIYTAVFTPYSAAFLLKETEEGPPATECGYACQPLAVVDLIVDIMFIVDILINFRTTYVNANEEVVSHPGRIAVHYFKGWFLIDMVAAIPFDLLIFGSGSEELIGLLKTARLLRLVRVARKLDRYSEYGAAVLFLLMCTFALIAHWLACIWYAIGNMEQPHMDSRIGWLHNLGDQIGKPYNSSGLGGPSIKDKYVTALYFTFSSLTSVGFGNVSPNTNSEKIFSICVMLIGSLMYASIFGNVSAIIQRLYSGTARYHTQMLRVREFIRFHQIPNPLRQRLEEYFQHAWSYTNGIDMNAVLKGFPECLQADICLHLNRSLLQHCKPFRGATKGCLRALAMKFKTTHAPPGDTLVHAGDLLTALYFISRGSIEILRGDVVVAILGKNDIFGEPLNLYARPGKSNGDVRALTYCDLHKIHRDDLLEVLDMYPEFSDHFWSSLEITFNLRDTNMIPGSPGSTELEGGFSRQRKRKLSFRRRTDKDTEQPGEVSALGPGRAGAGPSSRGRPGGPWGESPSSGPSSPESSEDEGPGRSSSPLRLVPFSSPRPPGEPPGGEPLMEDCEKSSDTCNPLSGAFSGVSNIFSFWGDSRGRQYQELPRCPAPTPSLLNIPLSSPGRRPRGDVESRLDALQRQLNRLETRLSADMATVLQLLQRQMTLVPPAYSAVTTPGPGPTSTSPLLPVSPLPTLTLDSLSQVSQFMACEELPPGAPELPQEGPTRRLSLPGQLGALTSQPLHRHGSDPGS

Compound | EC10 [1] [nM] | EC20 [2] [nM] | IC50 [3] [nM] | logD [4] | Papp A→B [5] [×10⁻⁶ cm/s] | microsomal CLint [6] [µL/min/mg] | inhibition at 3 µM (CYP1A2) [%] | clearance [7] [mL/min/kg] | Vd [8] [L/kg] | half-life [9] [h] | bioavailability [10] [%] | IC50 [11] [nM] | microsomal CLint [12] [µL/min/mg] | INH [13] [µM] | Papp [14] [×10⁻⁶ cm/s]
Fc1ccccc1Cn1nc(-c2nc(C(F)(F)F)n[nH]2)c2cccnc21 | 60 | 22 | 33 | 3.2 | 20 | < 11 | 20 | 8 | 3.1 | 4.7 | 66 | – | – | – | –
Fc1ccccc1Cc1nc(-c2nc(C(F)(F)C(F)(F)F)n[nH]2)n2ccccc12 | 1170 | – | – | 4.2 | 3 | 92 | 31 | – | – | – | – | – | – | – | –
Fc1ccccc1Cc1nc(-c2nc(C(F)(F)F)n[nH]2)n2ccccc12 | 470 | 281 | – | 3.8 | 6 | 72 | 57 | – | – | – | – | 40 | – | – | –
Fc1ccccc1Cc1nc(-c2nc(Cc3ccccc3)n[nH]2)n2ccccc12 | 840 | 554 | – | – | 0.5 | – | 29 | – | – | – | – | – | – | – | –
FC(F)(F)c1n[nH]c(-c2nc(Cc3cncnc3)c3ccccn23)n1 | 210 | 80 | – | 1.8 | 19 | < 7 | 82 | 9.9 | 3.7 | 4.1 | 61 | 60 | < 16 | > 10 | –
Fc1ccccc1Cc1nc(-c2nc(C(F)F)n[nH]2)n2ccccc12 | 507 | – | – | 3.8 | 0.2 | 62 | 49 | – | – | – | – | – | – | – | –
Cc1ncc(Cn2nc(-c3nc(C(F)(F)F)n[nH]3)c3cccnc32)cn1 | – | 58 | – | – | – | < 7 | < 5 | – | – | – | – | – | – | – | 27
Cc1n[nH]c(-c2nc(Cc3ccccc3F)c3ccccn23)n1 | 393 | – | – | 3.3 | 1 | 124 | 23 | – | – | – | – | – | – | – | –
Cc1ncc(Cc2nc(-c3nc(C(F)(F)F)n[nH]3)n3cccc(F)c23)cn1 | – | 73 | – | 2 | 23 | < 8 | 15 | – | – | – | – | – | – | – | –
Fc1ccccc1Cc1nc(-c2ncn[nH]2)n2ccccc12 | 2800 | – | – | 3.3 | 8 | 175 | 39 | – | – | – | – | – | – | – | –
Nc1nc(-c2nn(Cc3ccccc3F)c3ncccc23)nc(N)c1N1CCOCC1 | 44 | 11 | – | 3.1 | – | – | – | – | – | – | – | 11 | – | – | –
Fc1ccccc1Cc1nc(-c2nc(C(F)(F)F)n[nH]2)n2cccnc12 | 724 | 221 | – | 2.5 | 28 | 17 | 17 | – | – | – | – | – | – | – | –
CS(=O)(=O)c1n[nH]c(-c2nc(Cc3ccccc3F)c3ccccn23)n1 | 1340 | – | – | 1.2 | – | 14 | 3 | – | – | – | – | – | – | – | –
Fc1ccccc1Cc1nc(-c2nc(C(F)(F)F)n[nH]2)c2cccnn12 | 224 | – | – | – | – | – | – | – | – | – | – | – | – | – | –
Cc1ncc(Cc2nc(-c3nc(C(F)(F)F)n[nH]3)n3ccccc23)cn1 | 366 | 245 | – | 2.1 | 27 | < 8 | 5 | – | – | – | – | – | – | – | –
OCc1ccc(-c2nn(Cc3ccccc3)c3ccccc23)o1 | 3360 | – | – | 3.7 | 6 | 212 | 69 | – | – | – | – | – | – | – | –
NC(=O)c1n[nH]c(-c2nc(Cc3ccccc3F)c3ccccn23)n1 | 2810 | – | – | 2.8 | 13 | < 8 | 16 | – | – | – | – | – | – | – | –
Fc1ccccc1Cc1nc(-c2nc(C(F)(F)F)n[nH]2)c2ccccn12 | 658 | 1070 | – | 3.9 | 17 | 20 | 66 | – | – | – | – | – | – | – | –
